Assay outcomes as filed in PubChem BioAssay.
Hits are enriched below; roughly 3.2% of the tested compounds scored in any of these assays.
DAGLB inhibitor – diacylglycerol lipase beta (human) inhibition. 340,000 tested, 0.059% active. AID 504411. HEK293T DAGLB membrane lysate, EnzChek fluorogenic substrate. Q8NCG7. inhibition, % at 5.17 µM; in the data active means inhibition above about 34%;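 further: 0% = enzyme with vehicle and 100% = wells lacking enzyme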
LEDGF integ inh – blocks HIV-1 LEDGF/p75-dependent DNA integration; TR-FRET IN-LEDGF/p75 DNA integration, Eu/Cy5; inhibition, % at 3.7 µM; 370,000 tested, 0.64% active;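 active means inhibition above the screen-wide mean plus 3 SD, cut at about 13% in these data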;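 further: signal is the Cy5 over europium emission ratio at 671 and 618 nm; 0% = plate median of compound wells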
rCAG binder – molecules binding r(CAG) RNA repeats | AID 651821 | inhibition, % at 3 µM | 370,000 tested, 1.3% active | r(CAG) RNA repeat, TO-PRO-1 dye displacement fluorescence;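 active means inhibition above the plate cutoff, the mean of all test compounds on that plate plus 3 SD, cut at about 35% in these data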;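 further: 0% = DMSO alone and 100% = 100 µM mitoxantrone as full dye displacement; higher means more dye released from RNA so lower well fluorescence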
PRMT1 FP inh – inhibitors of human PRMT1; Q99873; recombinant PRMT1, activity-based probe fluorescence polarization; inhibition, % at 2.79 µM; 370,000 tested, 1.3% active;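 active means inhibition above about 21% made by adding two undisclosed values, limit read from the data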
Target sequence (Q99873 whole entry, looked up): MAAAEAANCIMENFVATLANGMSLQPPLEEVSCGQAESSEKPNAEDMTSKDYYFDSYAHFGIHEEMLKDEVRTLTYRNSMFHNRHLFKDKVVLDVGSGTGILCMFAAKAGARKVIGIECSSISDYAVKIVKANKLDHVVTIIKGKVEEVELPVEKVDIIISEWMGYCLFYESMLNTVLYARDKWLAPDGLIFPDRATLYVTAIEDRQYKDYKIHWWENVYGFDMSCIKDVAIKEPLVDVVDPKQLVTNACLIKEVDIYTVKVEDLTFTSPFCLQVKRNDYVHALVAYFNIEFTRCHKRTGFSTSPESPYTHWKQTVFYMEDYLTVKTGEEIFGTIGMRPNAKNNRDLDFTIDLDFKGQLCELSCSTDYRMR
mABHD4 FP – inhibitors of mouse ABHD4; purified mABHD4, FP-Rh probe fluorescence polarization; inhibition, % at 8.92 µM; 370,000 tested, 0.54% active;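 active means inhibition exceeding the mean over every tested compound plus 3 SD, cut at about 30% in these data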;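 further: 0% = plate median of compound wells and 100% = S159A mutant with DMSO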
Target sequence (Q8VD66 whole entry, looked up): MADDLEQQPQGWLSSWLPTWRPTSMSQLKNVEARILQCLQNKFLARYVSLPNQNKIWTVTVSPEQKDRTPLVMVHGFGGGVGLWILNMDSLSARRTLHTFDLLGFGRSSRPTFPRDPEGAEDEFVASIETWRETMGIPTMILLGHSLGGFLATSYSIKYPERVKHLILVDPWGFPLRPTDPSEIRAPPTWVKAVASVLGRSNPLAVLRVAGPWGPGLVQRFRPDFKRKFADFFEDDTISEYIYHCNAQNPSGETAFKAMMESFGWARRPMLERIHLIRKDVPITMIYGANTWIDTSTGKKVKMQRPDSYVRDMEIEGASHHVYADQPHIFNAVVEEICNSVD
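Test system: mABHD4 protein; Read-out basis: % inhibition; Incubation: 45 min + 60 min at 25 °C; Repeats: single replicate; Technique: fluorescence polarization with parallel and perpendicular emission, 525/598 nm; Compound: 8.92 µM, single dose; Benchmarks: full inhibition S159A mutant plus DMSO, zero as sample-well median.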
HTRA1 inhibitor – HTRA1 (human) protease inhibition. inhibition, % at 5.96 µM. Q92743. 340,000 tested, 0.5% active. recombinant HTRA1, FP-rhodamine activity-based probe, fluorescence polarization; in the data active means inhibition above about 36%;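 further: 0% = enzyme with DMSO and 100% = wells lacking enzyme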
rCAG binder conf – r(CAG) RNA repeat binding, confirmation. shares compounds with rCAG binder. TO-PRO-1 dye displacement fluorescence. 4,300 tested, 70% active. inhibition, % at 3 µM;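 active means inhibition above a per-plate cutoff, the mean inhibition of sample wells plus 3 SD, cut at about 35% in these data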;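 further: loss of TO-PRO-1 fluorescence as compound displaces dye from 1x1 AA loop RNA; 0% = DMSO only wells and 100% = 100 µM mitoxantrone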
DNA CAG counter – DNA CAG dye complex inhibition counter-screen; 4,300 tested, 94% active; d(CAG) DNA oligo TO-PRO-1 dye displacement, fluorescence; inhibition, % at 3 µM; shares compounds with rCAG binder;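 active means inhibition above its plate's cutoff, the mean test-well inhibition plus 3 SD, cut at about 4.8% in these data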;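 further: 0% = DNA dye mix with DMSO and 100% = 100 µM mitoxantrone; hits displace the dye from DNA and so lower well fluorescence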
DNA CAG DR – disrupts DNA CAG TO-PRO-1 complex in dose response; shares compounds with rCAG binder; DNA CAG/GTC duplex TO-PRO-1 dye displacement fluorescence; IC50, µM; 250 tested, 20% active; AID 686960; in the data active means IC50 below about 10 µM
* = called active by the depositor; . = not tested or not shown.

SMILES	DAGLB inhibitor	LEDGF integ inh	rCAG binder	PRMT1 FP inh	mABHD4 FP	HTRA1 inhibitor	rCAG binder conf	DNA CAG counter	others
O=Cc1cn(CCC(=O)O)nc1-c1cccc(Br)c1	2.4	-1.1	1.2	1.4	-0.6	-9.4	.	.
COc1ccc(-c2cc3ccc(OCC(C)=O)cc3oc2=O)cc1OC	0.2	-1.1	8.7	-2.8	-2.3	-3.7	.	.
CC1=C(C(=O)OC(C)C)C(C2CC=CCC2)NC(=O)N1 (stereo unspecified)	1.5	0.9	-0.4	0.3	5.1	-2.1	.	.
CCCC/C(C)=N\NC(=O)CNS(=O)(=O)c1ccc([N+](=O)[O-])cc1	1.3	0.2	5.9	0.1	0.2	-1.1	.	.
COc1ccc(S(=O)(=O)NC(=O)C2(C)CCN2C(=O)Cc2ccc(-c3ccccc3)cc2)cc1 (stereo unspecified)	.	2.9	45.5*	1.9	9.1	.	43.7*	15.7*
CCc1c(C)sc2nc3c(C(=O)N4CCOCC4)cc(C(=O)c4ccccc4O)cn3c(=O)c12	-2.5	7.8	8.2	-3.9	-6.9	-6.3	.	.
O=C(CSc1nnc(-c2cccnc2)n1-c1ccc(Cl)cc1)Nc1ccc(S(=O)(=O)Nc2nccs2)cc1	.	0.8	58.8*	0.6	3.2	.	63.5*	22.2*
Cc1c(Cl)cccc1NC(=O)CSc1sc2c(O)cc(=O)[nH]c2c1C#N	9.4	9.9	39.0*	1.0	-11.3	-38.9	15.9	5.8*
N=C1/C(=C\c2ccc(-c3cccc(Cl)c3)o2)C(=O)N=C2SC=C(c3ccccc3)N12	14.3	-0.9	64.6*	1.3	-21.6	-56.4	65.9*	41.0*
Cc1ccc(NC(=O)CN2C(=O)S/C(=C\c3cc(C)n(-c4ccc(C(=O)O)cc4)c3C)C2=O)cc1	1.6	0.9	68.2*	0.7	-42.9	-39.2	85.2*	47.5*
O=C(O)COc1ccccc1/C=N/NC(=O)c1cc(-c2ccc(F)cc2)nc2ccccc12	5.3	-1.3	54.8*	1.6	-11.5	-16.9	42.9*	11.8*
CCCOC(=O)c1sc2nc3c(cc2c1N)C(=O)CCC3	-0.8	-5.3	0.3	0.7	1.6	3.0	.	.
COC(=O)C1=C(C)NC(=S)NC1c1ccc(-c2cccc(Cl)c2)o1 (stereo unspecified)	-2.0	-0.4	2.5	0.2	7.3	4.0	.	.
Cc1c(CC(=O)O)c(=O)oc2cc3oc4c(c3cc12)CCCC4	-0.4	-2.1	8.4	-2.0	7.5	-3.8	.	.
Cc1oc2cc3oc(=O)c(CC(=O)O)c(C)c3cc2c1-c1ccccc1	2.2	1.2	46.6*	3.2	3.4	-21.1	39.2*	11.3*
Cc1ccc(CN(C)C(=O)c2cc(Br)c(Br)s2)o1	-1.0	-0.3	6.5	19.9	6.5	-12.6	.	.
COc1ccc(NS(=O)(=O)c2ccc3nc(COc4ccc5ccccc5c4)[nH]c3c2)cc1	0.6	-8.0	50.8*	0.1	-96.5	-85.1	19.4	14.4*
Cc1ccc(S(=O)(=O)N2CCOCC2)cc1C(=O)Nc1ccc(S(=O)(=O)Nc2nccs2)cc1	-0.5	0.9	38.6*	0.5	0.3	-2.5	26.1	11.6*
CCCOc1ccc(C(CC(=O)O)NC(=O)c2sc3ccccc3c2Cl)cc1 (stereo unspecified)	3.2	0.4	53.0*	7.0	-4.1	-15.6	42.4*	9.9*
CC1CCc2nc3ccc(S(=O)(=O)N4CCC(C(=O)NCc5ccccc5Cl)CC4)cc3c(C(=O)O)c2C1 (stereo unspecified)	4.5	4.5	47.0*	1.7	-0.2	-21.0	54.5*	20.8*
O=C(CSc1ncnc2scc(-c3ccccc3)c12)Nc1ccc(C(=O)O)cc1	2.0	-5.3	34.5*	0.1	-27.9	-6.0	34.7*	10.1*
COc1cc(-c2cc(C(=O)Nc3cc(S(=O)(=O)N4CCOCC4)ccc3C)c3ccccc3n2)cc(OC)c1OC	-2.4	-1.2	12.1	-0.9	-21.1	-14.3	.	.
Cc1c(C)c2c(OCC(=O)N[C@@H](Cc3ccccc3)C(=O)O)cc3c(c2oc1=O)CCC(C)(C)O3	6.0	0.3	44.9*	-1.9	-3.2	-18.9	48.4*	12.7*
CN=c1scc(C)n1/N=C/c1cc(Br)c(O)c(OC)c1	6.3	-6.2	3.8	0.7	13.5	5.1	.	.
O=C(NNC(=S)Nc1cccc(C(F)(F)F)c1)c1cccc(Cl)c1	4.6	-4.2	46.9*	2.5	3.2	7.8	47.9*	14.1*
SMILES	DAGLB inhibitor	LEDGF integ inh	rCAG binder	PRMT1 FP inh	mABHD4 FP	HTRA1 inhibitor	rCAG binder conf	DNA CAG counter	others
O=C(CSc1ncnc2nc[nH]c12)Nc1nnc(SCc2ccc(Cl)c(Cl)c2)s1	9.5	0.6	41.5*	0.6	-9.4	-54.7	60.5*	23.9*
O=C(O)CCn1cc(/C=C\C(=O)c2ccc(Cl)cc2)c(-c2cccc(Br)c2)n1	6.1	6.0	63.3*	2.4	-18.4	-29.9	82.4*	44.7*
CCc1nnc(NS(=O)(=O)c2ccc(N/C=C\C(=O)c3cccc(OC)c3)cc2)s1	5.3	3.1	49.1*	0.0	-1.0	-23.9	62.9*	28.0*
O=C(Nc1ccncc1)c1cc(-c2ccccn2)nc2ccccc12	-0.9	1.2	1.4	0.9	-0.1	0.3	.	.
O=C(O)c1ccccc1C(=O)Nc1nccs1	2.6	-3.9	-1.0	0.8	0.9	1.2	.	.
CCC1(C(=O)OC)NC(c2ccco2)C2C(=O)N(c3ccccc3)C(=O)C21 (stereo unspecified)	-6.6	-0.1	3.2	1.8	-1.9	3.0	.	.
CCOC(=O)c1c(C)oc2c1C(=O)c1ccccc1C2=O	0.1	1.3	1.3	-0.6	0.5	4.1	.	.
CCS(=O)(=O)c1ccc(O)c(NC(=O)c2ccc(S(=O)(=O)N3CCCCCC3)cc2)c1	4.7	-0.4	36.8*	7.1	-4.2	0.0	46.4*	10.9*
Cc1nnc(N/N=C/c2ccc(O)c([N+](=O)[O-])c2)[nH]c1=O	-0.8	2.9	4.0	2.0	3.6	4.0	.	.
CCOC(=O)CN1C(=O)S/C(=C\c2ccc(-c3ccc(C(=O)O)c(Cl)c3)o2)C1=O	1.5	3.0	14.1	7.8	0.1	-1.2	.	.
C=CCOc1ccc(/C=C2\SC(=S)N(NS(=O)(=O)c3ccc(C)cc3)C2=O)cc1	29.2	-0.3	80.5*	3.2	1.5	-101.9	84.1*	53.3*
